ChEMBL document CHEMBL1122918, “Optimization of the Schiff bases of N-hydroxy-N'-aminoguanidine as anticancer and antiviral agents” (J Med Chem, 1985)

Legend:
Rous sarcoma virus [1] = test: Inhibition of cell transformation by Rous Sarcoma virus; type: functional; settings: read-out: ID50 (the source's name)
Outline: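 Chick embryo fibroblasts at 5 × 10⁵ cells/60-mm dish, given about 200 focus-forming units of Rous sarcoma virus with drug (final 10⁻³ to 10⁻⁶ M, up to 1% Me₂SO in stock) for 8-16 h at 37 °C. Agar overlay with drug for 4 days, then second overlay. Foci counted on days 7-10; % inhibition = (1 − T/C)×100, probit analysis.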

L1210 [2] = test: Concentration required for 50% inhibition of cell growth (L1210 Leukemia); type: functional, cell-based; settings: Mus musculus, read-out: pI50 (converted)
Outline: (§1)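 L1210 cells in RPMI1640 with 10% fetal calf serum, seeded at (3–4) × 10⁴ cells/mL. Drug added to final 10⁻³ to 10⁻⁶ M, duplicates, with untreated and Me₂SO controls. Incubated at 37 °C in 5% CO₂, counted by Coulter counter.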

L1210 [3] = test: Dose required for 50% inhibition of cell growth (L1210 Leukemia) calculated at 48 hours by using probit analysis.; type: functional, Mus musculus; settings: for IC50: Mus musculus, L1210, 48 h, read-out: ID50 (the source's name); outline: as §1
Rous sarcoma virus [4] = test: Compound was tested for percent inhibition against Rous sarcoma viral replication at 1e-6 M; type: functional
Outline: (§2)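 Chick embryo cells at 5 × 10⁵ cells/60-mm dish, medium replaced with fresh Hams F10 medium plus drug solution and Rous sarcoma virus; control of medium plus virus only. On days 3 and 6, medium plus drug renewed; medium harvested two days later. Virus titer in harvests measured by drug-free focus assay on chick embryo fibroblasts and compared with control.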

Rous sarcoma virus [5] = test: Compound tested for its effect on Rous sarcoma viral replication and virus yield was determined at 1e-6 M; type: functional; outline: as §2
[6] = Compound was evaluated for lethal dose in mice; type: toxicity, organism-based; settings: mouse, in vivo
Outline: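 Swiss-Webster male mice, six per dose; compound suspended in 2.5% acacia in normal saline and injected intraperitoneally by body weight; vehicle-injected controls. LD50 calculated by probit analysis.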

Rous sarcoma virus [7] = test: Compound tested for its effect on Rous sarcoma viral replication and virus yield was determined at 2e-5 M; type: functional; outline: as §2
Rous sarcoma virus [8] = test: Compound was tested for percent inhibition against Rous sarcoma viral replication at 2e-5 M; type: functional; outline: as §2
Mus musculus = test: Compound evaluated for % T/C of median survival time at 100 mg/kg against P388 leukemia in mice
Rous sarcoma virus [9] = test: Compound tested for its effect on Rous sarcoma viral replication and virus yield was determined at 3e-6M; type: functional; outline: as §2
Rous sarcoma virus [10] = test: Compound was tested for percent inhibition against Rous sarcoma viral replication at 3e-6M; type: functional; outline: as §2
Rous sarcoma virus [11] = test: Compound tested for its effect on Rous sarcoma viral replication and virus yield was determined at 7e-6M; type: functional; outline: as §2
Rous sarcoma virus [12] = test: Compound was tested for percent inhibition against Rous sarcoma viral replication at 7e-6M; type: functional; outline: as §2
Rous sarcoma virus [13] = test: Compound tested for its effect on Rous sarcoma viral replication and virus yield was determined at 5e-6M; type: functional; outline: as §2
Rous sarcoma virus [14] = test: Compound was tested for percent inhibition against Rous sarcoma viral replication at 5e-6M; type: functional; outline: as §2

Row | Structure (SMILES) | IC50 (Rous sarcoma virus [1]) [µM] | IC50 (L1210 [2]) [µM] | IC50 (L1210 [3]) [µM] | other results
1 | N/C(=N\O)N/N=C/c1ccc(OCc2ccccc2)cc1 | 8.1 | 25.1 | 25.3 | –
2 | N/C(=N\O)N/N=C/c1cccnc1 | 81 | 22.9 | 23.1 | –
3 | COc1ccc(OC)c(/C=N/N=C(\N)NO)c1.Cc1ccc(S(=O)(=O)O)cc1 | 2.7 | 7.08 | 7.1 | Inhibition (Rous sarcoma virus [4]): 80%; Virus yield (Rous sarcoma virus [5]): 31000 ffu ml-1
4 | Cc1ccc(S(=O)(=O)O)cc1.N#Cc1ccc(/C=N/N/C(N)=N/O)cc1 | 97.2 | 9.33 | 9.4 | LD50 [6]: 156 mg/kg
5 | Cc1ccc(S(=O)(=O)O)cc1.N/C(=N\O)N/N=C/c1ccc2ccccc2n1 | 43.8 | 6.76 | 6.8 | Virus yield (Rous sarcoma virus [7]): 25000 ffu ml-1; Inhibition (Rous sarcoma virus [8]): 84%
6 | Cc1ccc(S(=O)(=O)O)cc1.N/C(=N\O)N/N=C/c1cc(Br)cc(Br)c1O | 6.5 | 16.6 | 16.5 | T/C (Mus musculus): 140%
7 | Cc1ccc(S(=O)(=O)O)cc1.N/C(=N\O)N/N=C/c1nccc2ccccc12 | 15.8 | 3.31 | – | Virus yield (Rous sarcoma virus [9]): 34000 ffu ml-1; ID50 (L1210 [3]): 3.3 µM; Inhibition (Rous sarcoma virus [10]): 79%
8 | Cc1ccc(S(=O)(=O)O)cc1.N/C(=N\O)N/N=C/C1CC2C=CC1C2 (stereo not drawn) | – | 10.7 | 10.6 | Virus yield (Rous sarcoma virus [11]): 9300 ffu ml-1; Inhibition (Rous sarcoma virus [12]): 94%
9 | N/C(=N\O)N/N=C/c1ccc(C(F)(F)F)cc1 | 11.8 | 9.12 | 9.2 | –
10 | N/C(=N\O)N/N=C/c1ccc(Cl)c([N+](=O)[O-])c1 | 9.6 | 12.6 | 12.7 | –
11 | CS(=O)(=O)Oc1cccc(/C=N/N=C(\N)NO)c1 | 35.2 | 14.8 | 14.8 | –
12 | Cc1ccc(S(=O)(=O)O)cc1.Cn1cccc1/C=N/N=C(\N)NO | 4.5 | 2.69 | 2.7 | Virus yield (Rous sarcoma virus [13]): 90000 ffu ml-1; LD50 [6]: 322 mg/kg; Inhibition (Rous sarcoma virus [14]): 44%
13 | N/C(=N\O)N/N=C/c1cccc([N+](=O)[O-])c1 | 35.7 | 7.59 | 7.6 | –
14 | NC(=O)NO [HYDROXYUREA] | – | 21.4 | 21.6 | –
